For nine compounds, MIC, Activity and IC50 results are on record in ChEMBL document CHEMBL2385036, “Peptaibols, tetramic acid derivatives, isocoumarins, and sesquiterpenes from a Bionectria sp. (MSX 47401)” (J Nat Prod, 2013).

The MIC is the least concentration at which growth counts as inhibited. A higher MIC goes with a need for much substance. What is called IC50 is the concentration at which inhibition is half-maximal. Read a high IC50 as weaker potency.

Values after ≈ are worked out from the molar mass of the structure shown. Active and inactive are the calls of the source. The rule behind the calls is not given here. A value given as a limit tells only on which side of the number the result lay.

Experiment [1] deals with Staphylococcus aureus. Put plainly: Antimicrobial activity against methicillin-resistant Staphylococcus aureus GU 53016 after 7 days by broth microdilution method. The note with it: GU 53016, 168 h. The class given is functional. An outline of the steps:
(§1)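 MIC read-out; inocula were undiluted cultures plus cultures diluted 10- to 100,000-fold in growth medium. All measurements were run in duplicate.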
For orientation: In broth dilution the organism is exposed to a series of concentrations in liquid medium.

Experiment [2] concerns Staphylococcus aureus. Put plainly: Antimicrobial activity against methicillin-resistant Staphylococcus aureus GU 34380 after 7 days by broth microdilution method. The class given is functional. The conditions noted are these: GU 34380, 168 h. An outline of the steps:
as §1

Experiment [3] deals with Staphylococcus aureus. Kind of experiment: Antimicrobial activity against Staphylococcus aureus ATCC 6538 after 7 days by broth microdilution method. The conditions noted are these: ATCC 6538, 168 h. The class given is functional. An outline of the steps: as §1
Experiment [4] concerns Aspergillus niger. Kind of experiment: Antifungal activity against Aspergillus niger after 7 days by broth microdilution method. The class given is functional. The note with it: 168 h. An outline of the steps:
(§2)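 MIC by broth method: cultures diluted 10- to 100,000-fold in growth medium, with both undiluted cultures and the dilutions used as inocula; each measurement run in duplicate.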

For experiment [5], the system named is Candida albicans. Put plainly: Antifungal activity against Candida albicans after 7 days by broth microdilution method. The class given is functional. The conditions noted are these: 168 h. An outline of the steps:
as §2

Experiment [6] relates to Staphylococcus aureus. Kind of experiment: Antimicrobial activity against methicillin-resistant Staphylococcus aureus GU 52300 after 7 days by broth microdilution method. The class given is functional. The note with it: GU 52300, 168 h. An outline of the steps: as §1
For experiment [7], the system named is Staphylococcus aureus. Put plainly: Antimicrobial activity against methicillin-resistant Staphylococcus aureus GU 34864 after 7 days by broth microdilution method. The class given is functional. The note with it: GU 34864, 168 h. In a few lines:
as §1

Experiment [8] deals with Staphylococcus aureus. Kind of experiment: Antimicrobial activity against methicillin-resistant Staphylococcus aureus ATCC 43300 after 7 days by broth microdilution method. The class given is functional. The conditions noted are these: ATCC 43300, 168 h. In a few lines:
as §1

The test system of experiment [9] is Cryptococcus neoformans. Put plainly: Antifungal activity against Cryptococcus neoformans after 7 days by broth microdilution method. The class given is functional. The conditions noted are these: 168 h. In a few lines: as §2
For experiment [10], the system named is Staphylococcus aureus. Kind of experiment: Antimicrobial activity against methicillin-resistant Staphylococcus aureus GU 36361 after 7 days by broth microdilution method. The class given is functional. The note with it: GU 36361, 168 h. An outline of the steps: as §1
In experiment [11] the test system is Staphylococcus aureus. Put plainly: Antimicrobial activity against methicillin-resistant Staphylococcus aureus DA 1 after 7 days by broth microdilution method. The class given is functional. The conditions noted are these: DA 1, 168 h. An outline of the steps: as §1
The test system of experiment [12] is SF-268. Put plainly: Cytotoxicity against human SF268 cells after 72 hrs by MTS assay. The class given is functional, cell-based. In a few lines:
(§3)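 Cell lines were MCF-7 human breast carcinoma (Karmanos Cancer Center), NCI-H460 human large cell lung carcinoma (ATCC HTB-177) and SF-268 human astrocytoma (NCI Developmental Therapeutics Program). The cytotoxicity protocol followed an earlier report.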
(Tetrazolium assays rely on reduction of a dye to a coloured formazan, in cell work by metabolically active cells.)

Experiment [13] has as its system NCI-H460. Kind of experiment: Cytotoxicity against human NCI-H460 cells after 72 hrs by MTS assay. The class given is functional, cell-based. In a few lines:
as §3

Experiment [14] deals with MCF7. Put plainly: Cytotoxicity against human MCF7 cells after 72 hrs by MTS assay. The class given is functional, cell-based. An outline of the steps:
as §3

With `CC1=CC[C@H]([C@](C)(O)CCC(O)C(C)(C)O)CC1` (some centres not stated), the MIC in experiment [1], in [2], in experiment [3], in experiment [4], in experiment [5] and in [6] was over 118 µg/mL in each case. Moreover, the MIC in [7], in [8], in [9], in experiment [10] and in experiment [11] was over 118 µg/mL throughout.
On to `CC(CCCCCCCCC(=O)CCCCCCCCC[C@@H](O)CO[C@@H]1O[C@H](CO)[C@@H](O)[C@H](O)[C@H]1O)C(=O)C1=C(O)C(Cc2ccc(O)cc2)=NC1=O` (some centres not stated), for which the MIC is 28 µg/mL (≈ 37.4 µM) in experiment [1]; 14 µg/mL (≈ 18.7 µM) in experiment [2]; 14 µg/mL (≈ 18.7 µM) in experiment [3]; over 55 µg/mL in experiment [4]; over 55 µg/mL in experiment [5]; 28 µg/mL (≈ 37.4 µM) in experiment [6]. In addition, the MIC in experiment [7] is 14 µg/mL (≈ 18.7 µM); in experiment [8] it was 14 µg/mL (≈ 18.7 µM); in experiment [9], over 55 µg/mL; in experiment [10], 28 µg/mL (≈ 37.4 µM); in experiment [11] it was 14 µg/mL (≈ 18.7 µM). Further, the outcome in [12], in [13] and in experiment [14] was inactive.
Take `CC[C@H](C)[C@@H](NC(=O)[C@@](C)(CC)NC(=O)[C@@H]1C[C@@H](O)CN1C(=O)[C@@](C)(CC)NC(=O)[C@@](C)(CC)NC(=O)C(C)(C)NC(=O)[C@@H]1C[C@@H](O)CN1C(=O)[C@@](C)(CC)NC(=O)[C@H](CC(C)C)NC(=O)[C@@H]1C[C@@H](O)CN1C(=O)[C@](C)(CC)NC(=O)[C@H](CC(C)C)NC(=O)[C@@H]1C[C@@H](O)CN1C(=O)C(C)(C)NC(C)=O)C(=O)O[C@@H]([C@H](O)[C@H](O)CO)[C@H](O)CO`: the MIC in [1], in experiment [2], in [3], in experiment [4], in experiment [5] and in [6] was over 118 µg/mL in each case. The MIC in experiment [7], in experiment [8], in [9], in experiment [10] and in experiment [11] was over 118 µg/mL in each case.
`CC(=O)c1coc(=O)c2c(O)cc(O)c(C)c12`: the concentration for half-maximal inhibition (IC50) in [12] (SF-268, 72 h) was over 10 µM; in experiment [13] (NCI-H460, 72 h), over 10 µM; in experiment [14] (MCF7, 72 h), over 10 µM.
For the compound `C[C@@H]1[C@H](O)[C@@H](C)/C=C/C=C/C=C/C=C/C=C/C=C/C=C/[C@H](O[C@@H]2O[C@H](C)[C@@H](O)[C@H](N)[C@@H]2O)C[C@@H]2O[C@](O)(C[C@@H](O)C[C@@H](O)[C@H](O)CC[C@@H](O)C[C@@H](O)CC(=O)O[C@H]1C)C[C@H](O)[C@H]2C(=O)O` [AMPHOTERICIN B], the MIC was found to be 100 µg/mL (≈ 108 µM) in experiment [4], 25 µg/mL (≈ 27.1 µM) in [5] and 25 µg/mL (≈ 27.1 µM) in experiment [9].
`CC[C@H](C)[C@@H](NC(=O)[C@@](C)(CC)NC(=O)[C@@H]1C[C@@H](O)CN1C(=O)C(C)(C)NC(=O)[C@@](C)(CC)NC(=O)C(C)(C)NC(=O)[C@@H]1C[C@@H](O)CN1C(=O)[C@@](C)(CC)NC(=O)[C@H](CC(C)C)NC(=O)[C@@H]1C[C@@H](O)CN1C(=O)[C@](C)(CC)NC(=O)[C@H](CC(C)C)NC(=O)[C@@H]1C[C@@H](O)CN1C(=O)C(C)(C)NC(C)=O)C(=O)O[C@@H]([C@H](O)[C@H](O)CO)[C@H](O)CO` [CLONOSTACHIN]: the MIC in [1], in [2], in [3], in experiment [4], in experiment [5] and in [6] was over 118 µg/mL each time. The MIC in experiment [7], in [8], in experiment [9], in experiment [10] and in [11] was over 118 µg/mL each time.
For the compound `CN[C@H](CC(C)C)C(=O)N[C@H]1C(=O)N[C@@H](CC(N)=O)C(=O)N[C@H]2C(=O)N[C@H]3C(=O)N[C@H](C(=O)N[C@H](C(=O)O)c4cc(O)cc(O)c4-c4cc3ccc4O)[C@H](O)c3ccc(c(Cl)c3)Oc3cc2cc(c3O[C@@H]2O[C@H](CO)[C@@H](O)[C@H](O)[C@H]2O[C@H]2C[C@](C)(N)[C@H](O)[C@H](C)O2)Oc2ccc(cc2Cl)[C@H]1O` [VANCOMYCIN], the MIC turned out to be 0.38 µg/mL (≈ 0.262 µM) in experiment [1]; 0.25 µg/mL (≈ 0.173 µM) in [3]; 0.38 µg/mL (≈ 0.262 µM) in experiment [7]; 0.25 µg/mL (≈ 0.173 µM) in [8]; 0.75 µg/mL (≈ 0.518 µM) in [10]; 0.25 µg/mL (≈ 0.173 µM) in experiment [11].
As for `CC(CCCCCCCCC(=O)CCCCCCCCC[C@@H](O)CO)C(=O)C1=C(O)[C@H](Cc2ccc(O)cc2)NC1=O` (some centres not stated) [VIRGINEONE AGLYCONE], the MIC in experiment [1] is 2.8 µg/mL (≈ 4.76 µM); in [2], 2.8 µg/mL (≈ 4.76 µM); in [3], 2.8 µg/mL (≈ 4.76 µM); in experiment [4], over 88 µg/mL; in [5] it was over 88 µg/mL; in experiment [6], 5.5 µg/mL (≈ 9.36 µM). Also, the MIC is 2.8 µg/mL (≈ 4.76 µM) in experiment [7]; 2.8 µg/mL (≈ 4.76 µM) in [8]; over 88 µg/mL in experiment [9]; 5.5 µg/mL (≈ 9.36 µM) in [10]; 2.8 µg/mL (≈ 4.76 µM) in [11]. For the same compound, the outcome in experiment [12], in [13] and in experiment [14] was inactive.
As to `CC(CCCCCCCCC(=O)CCCCCCCCCC(O)CO[C@@H]1O[C@H](CO)[C@@H](O)[C@H](O)[C@@H]1O)C(=O)C1=C(O)C(Cc2ccc(O)cc2)NC1=O` (some centres not stated) [VIRGINEONE], the MIC was found to be 7.2 µg/mL (≈ 9.6 µM) in experiment [1]; 7.2 µg/mL (≈ 9.6 µM) in experiment [2]; 7.2 µg/mL (≈ 9.6 µM) in experiment [3]; 14.4 µg/mL (≈ 19.2 µM) in [4]; 14.4 µg/mL (≈ 19.2 µM) in experiment [5]; 7.2 µg/mL (≈ 9.6 µM) in experiment [6]. Besides, the MIC in experiment [7] is 7.2 µg/mL (≈ 9.6 µM); in [8], 7.2 µg/mL (≈ 9.6 µM); in [9], 14.4 µg/mL (≈ 19.2 µM); in experiment [10] it was 7.2 µg/mL (≈ 9.6 µM); in [11] it was 7.2 µg/mL (≈ 9.6 µM). In addition, the result in experiment [12], in experiment [13] and in [14] was inactive.
